From ChEMBL document CHEMBL1125098, “Lipophilic 1,3-xylyl-21-crown-6 macrocyclic polyether 2-carboxylic acids as biological mimics of the ionophore antibiotics” (1990) come the findings set out here.

Molecules are shown by their SMILES. ≈ marks a conversion by molar mass, not a printed value.

A short description of assay [1]: Antibacterial activity against Streptococcus equi 02I001. The format is functional. Put shortly: (§1)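 Agar dilution MIC on BHI agar: overnight BHI broth cultures (37 °C) diluted 100-fold, ~10000–20000 cells spotted by multiple inoculator; twelve 2-fold dilutions starting at 200 μg/mL; plates read after 18 h at 37 °C, single colonies disregarded. Compounds tested as macrocyclic carboxylate salts.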

Assay [2] is filed under the species Bos taurus. In words: In vitro rumen propionic acid test procedure, 50 ug/mL. The format is functional. Put shortly:
(§2)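 Filtered rumen fluid (10 mL) with 400 mg substrate (68% corn starch, 17% cellulose, 15% extracted soybean meal) and pH 6.8 buffer, compound at 50 or 20 μg/mL; N2-gassed, shaken at 39 °C ~6 h, triplicate. Stopped with metaphosphoric acid, then GLC peak heights of acetic/propionic/butyric acids; response expressed relative to monensin at 10 μg/mL versus untreated controls.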

The test system of assay [3] is Staphylococcus aureus. In words: Antibacterial activity against Staphylococcus aureus 01A005. The format is functional. A digest of the protocol:
as §1

Assay [4] can be described thus: Antibacterial activity Streptococcus zooepidemicus 02H001. The format is functional, Streptococcus equi subsp. zooepidemicus. To be noted: Streptococcus equi. A digest of the protocol: as §1
The subject of assay [5] is Clostridium perfringens. Kind of assay: Antibacterial activity was determined against Clostridium perfringens 10A002. The assay is classed as functional. Put shortly: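 Agar dilution MIC on BHI agar, twelve 2-fold dilutions of drug starting at 200 μg/mL. Overnight BHI broth cultures (37 °C) diluted 100-fold; about 10000–20000 cells spotted per point by multiple inoculator. Plates read after 18 h at 37 °C, single colonies disregarded. Incubated anaerobically under 80% N₂, 10% CO₂, 10% H₂ in an anaerobic chamber.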

The species entered for assay [6] is Bos taurus. In words: In vitro rumen propionic acid test procedure, 20 ug/mL. The assay is classed as functional. Put shortly: as §2

A word on the MIC: it is the lowest concentration that inhibits growth of the organism. Higher therefore signals weaker potency. Regarding `O=C(O)c1c2cccc1COCCOCCOc1ccccc1OCCOCCOC2`, the minimal inhibitory concentration (MIC) in assay [1], in assay [3], in assay [4] and in assay [5] was > 200 µg/mL throughout. The same compound came in with a Stimulation in assay [2] of 0.2%.
Take `CC(C)(C)CC(C)(C)c1cc(Cc2ccccc2)c2c(c1)OCCOCCOCc1cc(C(C)(C)C)cc(c1C(=O)O)COCCOCCO2`: the minimal inhibitory concentration (MIC) in assay [1] worked out at 3.12 µg/mL (≈ 4.52 µM); in assay [3], 3.12 µg/mL (≈ 4.52 µM); in assay [4], 3.12 µg/mL (≈ 4.52 µM); in assay [5], 1.56 µg/mL (≈ 2.26 µM). The figures for the Stimulation in assay [2] and in assay [6] were 0.76% and 0.44%, respectively.
For the compound `CC(C)(C)CC(C)(C)c1ccc2c(c1)OCCOCCOCc1cccc(c1C(=O)O)COCCOCCO2`, the MIC in assay [1], in assay [3], in assay [4] and in assay [5] was 25 µg/mL (≈ 45.9 µM) in each case. Besides, the Stimulation worked out at 1.02% in assay [2] and 0.4% in assay [6].
Regarding `CC(C)(C)c1cc2c(C(=O)O)c(c1)COC(COc1ccccc1)COc1ccccc1OCCOCCOCCOC2` (configuration not stated), the MIC was 25 µg/mL (≈ 42 µM) in assay [1], 25 µg/mL (≈ 42 µM) in assay [3], 50 µg/mL (≈ 84.1 µM) in assay [4] and 25 µg/mL (≈ 42 µM) in assay [5]. The compound further had a Stimulation in assay [6] of 0%.
On to `Cc1cc(C(C)(C)CC(C)(C)C)cc2c1OCCOCCOCc1cc(C(C)(C)C)cc(c1C(=O)O)COCCOCCO2`, for which the MIC in assay [1] amounted to 3.12 µg/mL (≈ 5.07 µM); in assay [3] it was 6.25 µg/mL (≈ 10.2 µM); in assay [4] it was 6.25 µg/mL (≈ 10.2 µM); in assay [5], 3.12 µg/mL (≈ 5.07 µM). Also, the results for the Stimulation in assay [2] and in assay [6] were 1.02% and 0.5%, respectively.
Regarding `COc1cc2c(C(=O)O)c(c1)COCCOCCOc1c(C)cc(C(C)(C)CC(C)(C)C)cc1OCCOCCOC2`, the MIC in assay [1] was determined as 25 µg/mL (≈ 42.5 µM); in assay [3], 50 µg/mL (≈ 84.9 µM); in assay [4], 25 µg/mL (≈ 42.5 µM). In addition, the Stimulation in assay [2] is 0.42%; in assay [6], 0.04%.
As to `O=C(O)c1c2cccc1COCCOCCOCCOCCOCCOC2`, the MIC in assay [1], in assay [3], in assay [4] and in assay [5] was > 200 µg/mL throughout. Further, the Stimulation in assay [2] and in assay [6] was 0% in each case.
Turning to `Cc1cc(C(C)(C)CC(C)(C)C)cc2c1OCCOCCOCc1cc(Br)cc(c1C(=O)O)COCCOCCO2`, the MIC worked out at 6.25 µg/mL (≈ 9.8 µM) in assay [1], 12.5 µg/mL (≈ 19.6 µM) in assay [3] and 12.5 µg/mL (≈ 19.6 µM) in assay [4]. For the same compound, the results for the Stimulation in assay [2] and in assay [6] were 0.53% and 0.06%, respectively.
On to `CCCCCCCCCCCc1ccc2c(c1)OCCOCCOCc1cccc(c1C(=O)O)COCCOCCO2`, for which the MIC in assay [1] was 1.56 µg/mL (≈ 2.66 µM); in assay [3], 1.56 µg/mL (≈ 2.66 µM); in assay [4], 1.56 µg/mL (≈ 2.66 µM); in assay [5] it was 3.12 µg/mL (≈ 5.32 µM). Further, the Stimulation in assay [2] is 0.82%; in assay [6] it was 0.46%.
`CC(C)(C)c1ccc(OCC2COc3ccccc3OCCOCCOCCOCc3cc(C(C)(C)C)cc(c3C(=O)O)CO2)cc1` (configuration not stated): the MIC in assay [1] was 1.56 µg/mL (≈ 2.4 µM); in assay [3] it was 1.56 µg/mL (≈ 2.4 µM); in assay [4], 3.12 µg/mL (≈ 4.79 µM); in assay [5], 1.56 µg/mL (≈ 2.4 µM). Moreover, the figures for the Stimulation in assay [2] and in assay [6] were 1.06% and 0.6%, respectively.
For the compound `COCc1cc(C(C)(C)CC(C)(C)C)cc2c1OCCOCCOCc1cc(C(C)(C)C)cc(c1C(=O)O)COCCOCCO2`, the MIC was 12.5 µg/mL (≈ 19.4 µM) in assay [1], 12.5 µg/mL (≈ 19.4 µM) in assay [3], 25 µg/mL (≈ 38.8 µM) in assay [4] and 25 µg/mL (≈ 38.8 µM) in assay [5]. In addition, the values for the Stimulation in assay [2] and in assay [6] were 0.64% and 0.2%, respectively.
With `CC(C)(C)CC(C)(C)c1cc(CCc2ccccc2)c2c(c1)OCCOCCOCc1cc(C(C)(C)C)cc(c1C(=O)O)COCCOCCO2`, the MIC in assay [1] is 1.56 µg/mL (≈ 2.21 µM); in assay [3], 6.25 µg/mL (≈ 8.87 µM); in assay [4] it was 1.56 µg/mL (≈ 2.21 µM); in assay [5], 1.56 µg/mL (≈ 2.21 µM). Moreover, the results for the Stimulation in assay [2] and in assay [6] were 1.09% and 0.32%, respectively.
For `Cc1cc(C(C)(C)CC(C)(C)C)cc2c1OCCOCCOCc1cccc(c1C(=O)O)COCCOCCO2`, the MIC is 12.5 µg/mL (≈ 22.4 µM) in assay [1], 25 µg/mL (≈ 44.7 µM) in assay [3] and 50 µg/mL (≈ 89.5 µM) in assay [4]. Further, the Stimulation in assay [2] was determined as 0.87%; in assay [6] it was 0.33%.
On to `Cc1cc(C(C)(C)CC(C)(C)C)cc2c1OCCOCCOCCOCc1cc(C(C)(C)C)cc(c1C(=O)O)COCCOCCOCCO2`, for which the minimum inhibitory concentration (MIC) is 3.12 µg/mL (≈ 4.44 µM) in assay [1], 12.5 µg/mL (≈ 17.8 µM) in assay [3], 6.25 µg/mL (≈ 8.89 µM) in assay [4] and 12.5 µg/mL (≈ 17.8 µM) in assay [5]. Further, the Stimulation is 0.41% in assay [2] and 0.11% in assay [6].
On to `CC(C)c1cc(C(C)(C)CC(C)(C)C)cc2c1OCCOCCOCc1cc(C(C)(C)C)cc(c1C(=O)O)COCCOCCO2`, for which the MIC in assay [1] is 0.78 µg/mL (≈ 1.21 µM); in assay [3], 0.78 µg/mL (≈ 1.21 µM); in assay [4] it was 0.78 µg/mL (≈ 1.21 µM); in assay [5] it was < 0.39 µg/mL. Moreover, the Stimulation in assay [2] was determined as 0.7%; in assay [6] it was 0.43%.
Take `CC(C)(C)CC(C)(C)c1ccc2c(c1)OCCOCCOCc1cc(C(C)(C)C)cc(c1C(=O)O)COCCOCCO2`: the MIC in assay [1] came to 6.25 µg/mL (≈ 10.4 µM); in assay [3], 12.5 µg/mL (≈ 20.8 µM); in assay [4], 6.25 µg/mL (≈ 10.4 µM); in assay [5], 6.25 µg/mL (≈ 10.4 µM). The Stimulation in assay [2] worked out at 0.97%; in assay [6] it was 0.64%.
For the compound `CC(C)(C)CC(C)(C)c1ccc2c(c1)OCCOCCOCCOCc1cc(C(C)(C)C)cc(c1C(=O)O)COCCOCCOCCO2`, the MIC in assay [1] was found to be 12.5 µg/mL (≈ 18.1 µM); in assay [3], 50 µg/mL (≈ 72.6 µM); in assay [4] it was 25 µg/mL (≈ 36.3 µM); in assay [5], 25 µg/mL (≈ 36.3 µM). Moreover, the Stimulation is 0.52% in assay [2] and 0.4% in assay [6].
